Laboratory results reported in PMC3983339 (Journal of Medicinal Chemistry, 2014).
pKi: −log10 of the molar value.

What was measured:
PRMT5 = PRMT5 (Homo sapiens, UniProt O14744); test: radiometric P81 filter binding assay, PRMT5; type: biochemical; details: initial screening at 20 μM compound
Summary of the method: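 HA-PRMT5 was co-expressed with WDR77 in HEK293T cells and purified on HA-peptide agarose by peptide elution. Reactions at 30 °C used 50 mM HEPES pH 8.0, 50 mM NaCl, 1 mM EDTA, 0.5 mM DTT, with 0.5 μM [3H]SAM and 1 μM H4(1–20) peptide. Test compound at 20 μM was preincubated with enzyme and [3H]SAM for 5 min at room temperature, then peptide was added to start the reaction. Mixtures were spotted on P81 paper, washed with 50 mM NaHCO3 pH 9.0, and counted by scintillation. Controls lacked inhibitor, or both peptide and inhibitor.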

PRMT1 [1] = molecular target: T1, PRMT1 (Rattus norvegicus, UniProt Q63009); test: radiometric P81 filter binding assay, PRMT1; type: biochemical; details: for inhibition at 20 µM: read-out: inhibition of PRMT1
T1 sequence (Q63009 whole entry): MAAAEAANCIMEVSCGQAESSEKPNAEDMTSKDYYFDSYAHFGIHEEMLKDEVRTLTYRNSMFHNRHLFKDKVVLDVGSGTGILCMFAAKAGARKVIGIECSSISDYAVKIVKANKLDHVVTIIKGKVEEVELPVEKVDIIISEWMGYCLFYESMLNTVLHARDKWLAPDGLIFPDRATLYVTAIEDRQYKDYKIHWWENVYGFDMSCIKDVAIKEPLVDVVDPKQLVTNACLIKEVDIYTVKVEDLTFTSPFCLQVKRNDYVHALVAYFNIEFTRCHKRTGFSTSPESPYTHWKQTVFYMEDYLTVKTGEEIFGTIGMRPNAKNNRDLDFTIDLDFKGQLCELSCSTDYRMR

PRMT1 [2] = molecular target: T1, PRMT1; test: steady-state kinetic analysis of PRMT1 inhibition; type: biochemical; details: for pKi: Kis
CHRF-288-11 cells = test: CellTiter-Glo cell viability, CHRF-288-11 cells; type: cell-based; details: 20 μM, compared with HEL, Jurkat, HL-60
Summary of the method: (§1)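 Leukemia cell lines were grown in RPMI plus 10% FBS and seeded at 1000–1500 cells per well. Cultures received 20 μM test compound or an equal amount of DMSO. CellTiter-Glo reagent was added at 0, 24, 48 and 72 h after treatment, and luminescence was read. Viability is expressed as viable cells in the treated group as a percentage of the DMSO control.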

MOLM-13 cells = test: CellTiter-Glo cell viability, MOLM-13 cells; type: cell-based; details: 20 μM, compared with HEL, Jurkat, HL-60
Summary of the method: as §1

CMY cells = test: CellTiter-Glo cell viability, CMY cells; type: cell-based; details: 20 μM, compared with HEL, Jurkat, HL-60
Summary of the method: as §1

[3] = tested on: intracellular PRMT1 activity (GFP-ALY methylation) in 293T cells; test: GFP-ALY methylation in 293T cells; type: cell-based, human
Summary of the method: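 A stable 293T line expressing GFP-ALY, kept in DMEM plus 10% FBS, was exposed to 20 μM test compound for 15 h. Cells were lysed on ice for 30 min in H buffer (150 mM NaCl, 20 mM Tris pH 7.8, 1% NP-40, phosphatase/protease inhibitors, 1 mM DTT) and cleared at 12000g for 20 min. GFP-ALY was pulled down on GFP antibody beads and analysed by SDS–PAGE and ASYM24 Western blot with chemiluminescence detection.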

PRMT1 [4] = molecular target: T1, PRMT1; test: competitive fluorescence anisotropy binding assay; details: 524 nm, 0.2 μM H4-FL, 2.0 μM PRMT1, increasing compound concentration
Summary of the method: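 Recombinant His6-PRMT1 was expressed in E. coli BL21(DE3) and Ni-NTA purified. 0.2 μM fluorescein-H4(1–20) and 2 μM PRMT1 were mixed, then test compound was titrated in until anisotropy levelled off. Excitation was 498 nm and emission 524 nm. Anisotropy from several scans was plotted against inhibitor concentration.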

HEL cells = test: CellTiter-Glo cell viability, HEL cells; type: cell-based; details: HEL cells (JAK2V617F), 20 μM, 3 days
Summary of the method: as §1

leukemia cell lines = test: CellTiter-Glo cell viability, panel of leukemia cell lines; type: cell-based; details: 10 different leukemia cell lines, 20 μM, 3 consecutive days
[5] = varied H4-20, [3H]AdoMet fixed at 3 μM

Chain of PRMT5 (O14744 whole entry, species assumed): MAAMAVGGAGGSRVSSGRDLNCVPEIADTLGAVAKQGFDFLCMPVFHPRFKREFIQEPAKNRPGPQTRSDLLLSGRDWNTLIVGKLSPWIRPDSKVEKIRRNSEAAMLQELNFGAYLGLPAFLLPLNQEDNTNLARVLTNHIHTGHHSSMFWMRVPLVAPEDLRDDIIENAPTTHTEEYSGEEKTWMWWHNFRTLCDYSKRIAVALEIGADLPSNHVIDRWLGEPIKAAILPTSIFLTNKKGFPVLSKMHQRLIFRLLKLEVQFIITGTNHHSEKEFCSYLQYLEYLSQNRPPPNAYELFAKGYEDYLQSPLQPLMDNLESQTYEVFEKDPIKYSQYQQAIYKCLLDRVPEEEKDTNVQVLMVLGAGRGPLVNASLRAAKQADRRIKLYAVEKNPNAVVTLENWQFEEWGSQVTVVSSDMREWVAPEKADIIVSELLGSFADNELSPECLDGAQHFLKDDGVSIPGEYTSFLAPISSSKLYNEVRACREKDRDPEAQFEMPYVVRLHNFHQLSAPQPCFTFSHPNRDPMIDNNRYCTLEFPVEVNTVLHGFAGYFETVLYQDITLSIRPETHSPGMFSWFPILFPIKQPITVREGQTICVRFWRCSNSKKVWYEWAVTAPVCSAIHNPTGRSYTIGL
Chain of PRMT5 (Q9BQA1 whole entry partner, species assumed): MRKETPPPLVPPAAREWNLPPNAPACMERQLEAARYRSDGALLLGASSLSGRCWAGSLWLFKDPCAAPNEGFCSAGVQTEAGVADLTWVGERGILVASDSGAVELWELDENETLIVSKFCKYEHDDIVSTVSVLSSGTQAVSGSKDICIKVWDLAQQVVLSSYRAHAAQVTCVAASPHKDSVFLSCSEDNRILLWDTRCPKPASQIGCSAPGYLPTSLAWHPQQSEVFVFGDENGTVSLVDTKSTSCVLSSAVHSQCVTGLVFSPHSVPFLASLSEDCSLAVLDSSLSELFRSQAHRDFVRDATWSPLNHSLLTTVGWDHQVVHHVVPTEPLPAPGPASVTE

`N=C(N)c1ccc(-c2ccc(-c3ccc(C(=N)N)c(F)c3)o2)cc1F` [Compound 21] was tested, and the “inhibition of PRMT5” value (PRMT5) was “very weak activity” and the “inhibition of PRMT1” value (PRMT1 [1]; initial screening at 20 μM compound) was “very weak activity”.
`N=C(N)c1ccc(-c2ccc(-c3ccc(C(=N)N)cc3)o2)cc1` [Compound 1, 2,5-bis(4-amidinophenyl)furan] was tested, and the pKi (PRMT1 [2]; [5]) was 5.59, the pKi (PRMT1 [2]; varied [3H]SAM, H4-20 fixed at 15 μM) was 4.80 and the “Kis smaller than Kii” value (PRMT1 [2]; varied H4-20) was “about 14 fold”. The Kii (PRMT1 [2]; [5]) was 38 µM, the “sensitivity of cell growth versus other cell lines” value (CHRF-288-11 cells) was “more sensitive” and the “sensitivity of cell growth versus other cell lines” value (MOLM-13 cells) was “more sensitive”. For the same compound, the “sensitivity of cell growth versus other cell lines” value (CMY cells) was “more sensitive”, the “level of methylated GFP-ALY protein” value ([3]; 293T cells, 20 μM, 15 h, ASYM24 antibody) was “significantly reduced” and the cell membrane permeability ([3]; inferred from inhibition of cellular PRMT1 activity in 293T cells) was “permeable to cell membrane”. For the same compound, the inhibition at 20 µM (PRMT1 [1]) was > 75%, the “fluorescence anisotropy plateau of H4-FL and PRMT1 mixture” value (PRMT1 [4]) was “about 0.055” and the cell growth (HEL cells) was “except HEL cells”. The cell growth (leukemia cell lines) was “inhibited cell growth for most of the leukemia cell lines”.
With `N=C(N)c1ccc(-c2ccc(-c3ccc(OCCCCCCCCOc4ccc(-c5ccc(-c6ccc(C(=N)N)cc6)o5)cc4)cc3)o2)cc1` [Compound 2] the inhibition at 20 µM (PRMT1 [1]) was > 85%.
